The source made the active and inactive calls. No cut-off for these calls is given here.
Assays:
HT-29 [1] = assay: Induction of necrosis in human HT-29 cells at 20 uM after 48 hrs by Hoechst 33258/propidium iodide staining based phase contrast microscopic analysis; type: functional
In short: (§1)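 Cells in 48-well plates treated with 0.5, 10, 20 or 40 µM for 24 and 48 h. Values are read at 48 h, 20 µM for test agents and 0.5 µM for controls. Staining is Hoechst 33258/propidium iodide double staining with fluorescence microscopy. Blue nuclei are viable or early-to-mid apoptotic, and pink nuclei are late apoptotic or necrotic. Apoptosis and necrosis are scored from chromatin condensation as % of cells. Cells are grown at 37 °C in 5% CO2 in RPMI, DMEM or McCoy's 5A with 10–15% heat-inactivated FCS.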

Candida albicans = assay: Antimicrobial activity against Candida albicans ATCC 10231 assessed as zone of inhibition at 30 uL for 24 hrs at 30 degC by disk diffusion test; type: functional, organism-based
In short: (§2)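 Agar well diffusion on Mueller Hinton agar seeded with 0.1 mL broth culture (18–24 h), adjusted to 0.5 McFarland (about 1×10^8 bacteria or 1×10^6 yeast cells/mL). A 6 mm well is filled with 30 µL of compound from a fresh 1000 µg/mL DMSO stock. Plates are held at 30 °C for 24 h and inhibition zone diameter is read in mm.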

Enterococcus faecalis = assay: Antimicrobial activity against Enterococcus faecalis ATCC 29212 assessed as zone of inhibition at 30 uL for 24 hrs at 37 degC by disk diffusion test; type: functional, organism-based
In short: (§3)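 Compound (30 µL of a fresh 1000 µg/mL DMSO stock) goes into a 6 mm well cut in Mueller Hinton agar inoculated with 0.1 mL broth culture adjusted to 0.5 McFarland (about 1×10^8 cells/mL). Plates are incubated 24 h at 37 °C, then zone of inhibition diameter is measured in mm.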

[2] = Antiproliferative activity against human Saos2 cells after 24 and 72 hrs by MTT assay; type: functional, cell-based; details: SAOS-2
In short: (§4)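 ATCC human cell lines are kept in RPMI, DMEM or McCoy's 5A with 10–15% heat-inactivated FCS at 37 °C and 5% CO2. They are seeded at 1×10^4–1×10^5 cells/mL in 48-well plates and exposed to 0.5, 10, 20 or 40 µM. Viability is read by MTT (590 nm) at 24 and 72 h. Growth is expressed relative to untreated cells and IC50 is fitted, in triplicate.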

Micrococcus luteus [3] = assay: Antimicrobial activity against Micrococcus luteus ATCC 9341 assessed as zone of inhibition at 30 uL for 24 hrs at 30 degC by disk diffusion test; type: functional, organism-based; in short: as §2
Cyberlindnera jadinii = assay: Antimicrobial activity against Candida utilis ATCC 9950 assessed as zone of inhibition at 30 uL for 24 hrs at 30 degC by disk diffusion test; type: functional, organism-based; in short: as §2
Bacillus subtilis [4] = assay: Antimicrobial activity against Bacillus subtilis ATCC 6633 for 24 hrs by microdillution method; type: functional
In short: (§5)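 Broth microdilution. Compound is dissolved in DMSO (2 mg/mL) and diluted in Mueller Hinton broth as two-fold serial dilutions from 256 to 0.125 µg/mL. Bacteria are pre-grown in nutrient broth at 30 °C, and the final inoculum is about 10^6 cfu/mL. Tests are incubated 37 °C for 24 h. MIC is the lowest concentration giving complete inhibition. Streptomycin is the positive control.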

Klebsiella pneumoniae = assay: Antimicrobial activity against Klebsiella pneumoniae ATCC 13882 assessed as zone of inhibition at 30 uL for 24 hrs at 37 degC by disk diffusion test; type: functional, organism-based; in short: as §3
MCF7 [5] = assay: Induction of necrosis in human MCF7 cells at 20 uM after 48 hrs by Hoechst 33258/propidium iodide staining based phase contrast microscopic analysis; type: functional; in short: as §1
Proteus vulgaris = assay: Antimicrobial activity against Proteus vulgaris ATCC 33420 assessed as zone of inhibition at 30 uL for 24 hrs at 37 degC by disk diffusion test; type: functional, organism-based; in short: as §3
HT-29 [6] = assay: Induction of apoptosis in human HT-29 cells at 20 uM after 48 hrs by Hoechst 33258/propidium iodide staining based phase contrast microscopic analysis; type: functional; in short: as §1
Bacillus cereus [7] = assay: Antimicrobial activity against Bacillus cereus ATCC 11778 for 24 hrs by microdillution method; type: functional; in short: as §5
MCF7 [8] = assay: Induction of apoptosis in human MCF7 cells at 20 uM after 48 hrs by Hoechst 33258/propidium iodide staining based phase contrast microscopic analysis; type: functional; in short: as §1
MCF7 [9] = assay: Antiproliferative activity against human MCF7 cells after 24 and 72 hrs by MTT assay; type: functional, cell-based; in short: as §4
HL-60 [10] = assay: Induction of apoptosis in human HL60 cells at 20 uM after 48 hrs by Hoechst 33258/propidium iodide staining based phase contrast microscopic analysis; type: functional; in short: as §1
HeLa [11] = assay: Antiproliferative activity against human HeLa cells after 24 and 72 hrs by MTT assay; type: functional, cell-based; in short: as §4
Staphylococcus aureus = assay: Antimicrobial activity against Staphylococcus aureus ATCC 25923 assessed as zone of inhibition at 30 uL for 24 hrs at 37 degC by disk diffusion test; type: functional, organism-based; in short: as §3
Bacillus subtilis [12] = assay: Antimicrobial activity against Bacillus subtilis ATCC 6633 assessed as zone of inhibition at 30 uL for 24 hrs at 30 degC by disk diffusion test; type: functional; in short: as §2
HL-60 [13] = assay: Antiproliferative activity against human HL60 cells after 24 and 72 hrs by MTT assay; type: functional, cell-based; in short: as §4
Nakaseomyces glabratus = assay: Antimicrobial activity against Candida glabrata assessed as zone of inhibition at 30 uL for 24 hrs at 30 degC by disk diffusion test; type: functional, organism-based; in short: as §2
Pseudomonas aeruginosa = assay: Antimicrobial activity against Pseudomonas aeruginosa ATCC 35032 assessed as zone of inhibition at 30 uL for 24 hrs at 37 degC by disk diffusion test; type: functional, organism-based; in short: as §3
Candida tropicalis = assay: Antimicrobial activity against Candida tropicalis assessed as zone of inhibition at 30 uL for 24 hrs at 30 degC by disk diffusion test; type: functional, organism-based; in short: as §2
HeLa [14] = assay: Induction of apoptosis in human HeLa cells at 20 uM after 48 hrs by Hoechst 33258/propidium iodide staining based phase contrast microscopic analysis; type: functional; in short: as §1
Salmonella typhimurium = assay: Antimicrobial activity against Salmonella typhimurium ATCC 14028 assessed as zone of inhibition at 30 uL for 24 hrs at 37 degC by disk diffusion test; type: functional, organism-based; details: Salmonella enterica subsp. enterica serovar Typhimurium; in short: as §3
Bacillus thuringiensis [15] = assay: Antimicrobial activity against Bacillus thuringiensis assessed as zone of inhibition at 30 uL for 24 hrs at 30 degC by disk diffusion test; type: functional; in short: as §2
Caco-2 [16] = assay: Antiproliferative activity against human Caco2 cells after 24 and 72 hrs by MTT assay; type: functional, cell-based; in short: as §4
Bacillus thuringiensis [17] = assay: Antimicrobial activity against Bacillus thuringiensis for 24 hrs by microdillution method; type: functional; in short: as §5
HT-29 [18] = assay: Antiproliferative activity against human HT-29 cells after 24 and 72 hrs by MTT assay; type: functional, cell-based; in short: as §4
Saccharomyces cerevisiae = assay: Antimicrobial activity against Saccharomyces cerevisiae ATCC 9763 assessed as zone of inhibition at 30 uL for 24 hrs at 30 degC by disk diffusion test; type: functional, organism-based; in short: as §2
Caco-2 [19] = assay: Induction of necrosis in human Caco2 cells at 20 uM after 48 hrs by Hoechst 33258/propidium iodide staining based phase contrast microscopic analysis; type: functional; in short: as §1
Caco-2 [20] = assay: Induction of apoptosis in human Caco2 cells at 20 uM after 48 hrs by Hoechst 33258/propidium iodide staining based phase contrast microscopic analysis; type: functional; in short: as §1
[21] = test system: Staphylococcus epidermidis; assay: Antimicrobial activity against Staphylococcus epidermidis ATCC 12228 assessed as zone of inhibition at 30 uL for 24 hrs at 37 degC by disk diffusion test; type: functional, organism-based; in short: as §3
Bacillus cereus [22] = assay: Antimicrobial activity against Bacillus cereus ATCC 11778 assessed as zone of inhibition at 30 uL for 24 hrs at 30 degC by disk diffusion test; type: functional; in short: as §2
HL-60 [23] = assay: Induction of necrosis in human HL60 cells at 20 uM after 48 hrs by Hoechst 33258/propidium iodide staining based phase contrast microscopic analysis; type: functional; in short: as §1
Escherichia coli = assay: Antimicrobial activity against Escherichia coli ATCC 25922 assessed as zone of inhibition at 30 uL for 24 hrs at 37 degC by disk diffusion test; type: functional, organism-based; in short: as §3
SAOS-2 [24] = assay: Induction of necrosis in human Saos2 cells at 20 uM after 48 hrs by Hoechst 33258/propidium iodide staining based […] microscopic analysis; type: functional; in short: as §1
SAOS-2 [25] = assay: Induction of apoptosis in human Saos2 cells at 20 uM after 48 hrs by Hoechst 33258/propidium iodide staining based phase contrast microscopic analysis; type: functional; in short: as §1
HeLa [26] = assay: Induction of necrosis in human HeLa cells at 20 uM after 48 hrs by Hoechst 33258/propidium iodide staining based phase contrast microscopic analysis; type: functional; in short: as §1
Micrococcus luteus [27] = assay: Antimicrobial activity against Micrococcus luteus ATCC 9341 assessed as zone of inhibition at 30 mg for 24 hrs at 30 degC by disk diffusion test; type: functional; details: ATCC 9341, 24 h, read-out: DIZ

For `CC1(C)CC[C@]2(C(=O)OCc3ccccc3)CC[C@]3(C)C(=CC[C@@H]4[C@@]5(C)CC[C@H](O)[C@@](C)(/C=N/O)[C@@H]5CC[C@]43C)[C@@H]2C1`, the Activity (HT-29 [1]) was 29%, the “diameter of the inhibition zone (DIZ)” value (Candida albicans) was “inactive” and the “diameter of the inhibition zone (DIZ)” value (Enterococcus faecalis) was “inactive”. The IC50 [2] was 10.3 µM, the “diameter of the inhibition zone (DIZ)” value (Micrococcus luteus [3]) was “inactive” and the “diameter of the inhibition zone (DIZ)” value (Cyberlindnera jadinii) was “inactive”. The MIC (Bacillus subtilis [4]) was “inactive”, the “diameter of the inhibition zone (DIZ)” value (Klebsiella pneumoniae) was “inactive” and the Activity (MCF7 [5]) was 54%. The “diameter of the inhibition zone (DIZ)” value (Proteus vulgaris) was “inactive”, the Activity (HT-29 [6]) was 12% and the MIC (Bacillus cereus [7]) was “inactive”. It also gave an Activity (MCF7 [8]) of 12%, an IC50 (MCF7 [9]) of 6.67 µM and an Activity (HL-60 [10]) of 8%. The IC50 (HeLa [11]) was 28.9 µM, the “diameter of the inhibition zone (DIZ)” value (Staphylococcus aureus) was “inactive” and the “diameter of the inhibition zone (DIZ)” value (Bacillus subtilis [12]) was “inactive”. For the same molecule, the IC50 (HL-60 [13]) was 10.6 µM, the “diameter of the inhibition zone (DIZ)” value (Nakaseomyces glabratus) was “inactive” and the “diameter of the inhibition zone (DIZ)” value (Pseudomonas aeruginosa) was “inactive”. The “diameter of the inhibition zone (DIZ)” value (Candida tropicalis) was “inactive”, the Activity (HeLa [14]) was 11% and the “diameter of the inhibition zone (DIZ)” value (Salmonella typhimurium) was “inactive”. The “diameter of the inhibition zone (DIZ)” value (Bacillus thuringiensis [15]) was “inactive”, the IC50 (Caco-2 [16]) was 16.1 µM and the MIC (Bacillus thuringiensis [17]) was “inactive”. For the same molecule, the IC50 (HT-29 [18]) was 8.01 µM, the “diameter of the inhibition zone (DIZ)” value (Saccharomyces cerevisiae) was “inactive” and the Activity (Caco-2 [19]) was 32%. For the same molecule, the Activity (Caco-2 [20]) was 11%, the “diameter of the inhibition zone (DIZ)” value [21] was “inactive” and the “diameter of the inhibition zone (DIZ)” value (Bacillus cereus [22]) was “inactive”. The Activity (HL-60 [23]) was 41%, the “diameter of the inhibition zone (DIZ)” value (Escherichia coli) was “inactive” and the Activity (SAOS-2 [24]) was 23%. The Activity (SAOS-2 [25]) was 9% and the Activity (HeLa [26]) was 32%.
Work on `O=C(N[C@H](CO)[C@H](O)c1ccc([N+](=O)[O-])cc1)C(Cl)Cl` [CHLORAMPHENICOL] yielded a zone of inhibition at 30000 µg/disc (Micrococcus luteus [27]) of 25 mm.
Molecule `CN(C)[C@@H]1C(O)=C(C(N)=O)C(=O)[C@@]2(O)C(O)=C3C(=O)c4c(O)cccc4[C@@](C)(O)[C@H]3C[C@@H]12` [TETRACYCLINE] has a zone of inhibition at 30000 µg/disc (Micrococcus luteus [27]) of 26 mm.

Reference: ChEMBL document CHEMBL3297654, “Synthesis, antimicrobial and cytotoxic activities, and structure-activity relationships of gypsogenin derivatives against human cancer cells” (Eur J Med Chem, 2014)
